According to ChEMBL document CHEMBL5058577, “EUbOPEN Chemogenomics Library 2 (Multiplex)” (2022):

System: Fibroblast
Test: Multiplex assay against human fibroblast
Format: toxicity, cell-based
In short: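 Hoechst33342, BioTracker Green Microtubule Cytoskeleton Dye, MitoTracker Red and Annexin V Alexa Fluor 680 were added to live cells at seeding, and imaging on a CQ1 microscope at 37°C and 5% CO2 followed compound addition. Gating by CellPathfinder machine learning separated cells into Hoechst high-intensity objects or normal cells, then normal cells into healthy, pyknosed or fragmented nuclei, then pyknosed cells into mitotic or apoptotic. Per cents of healthy-nucleus cells are reported for the tubulin, mitochondrial-mass and membrane-permeability phenotypes.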

[1] = 12 h, 1 µM, compound concentration 1 uM, replicate 1
[2] = 12 h, 1 µM, compound concentration 1 uM, replicate 2
[3] = 12 h, 10 µM, compound concentration 10 uM, replicate 1
[4] = 12 h, 10 µM, compound concentration 10 uM, replicate 2
[5] = 24 h, 1 µM, compound concentration 1 uM, replicate 1
[6] = 24 h, 1 µM, compound concentration 1 uM, replicate 2
[7] = 24 h, 10 µM, compound concentration 10 uM, replicate 1
[8] = 24 h, 10 µM, compound concentration 10 uM, replicate 2
[9] = 48 h, 1 µM, compound concentration 1 uM, replicate 1
[10] = 48 h, 1 µM, compound concentration 1 uM, replicate 2
[11] = 48 h, 10 µM, compound concentration 10 uM, replicate 1
[12] = 48 h, 10 µM, compound concentration 10 uM, replicate 2

## Cc1ccc(F)cc1C(=O)Nc1ccc(C(=O)N2Cc3cccn3Cc3ccccc32)c(Cl)c1 [LIXIVAPTAN]
[1]
  Population Apoptotic (%): 40%
  Population Fragmented Nuclei (%): 11%
  Population Healthy Nuclei (%): 73%
  Population Hoechst High Intensity Objects (%): 5%
  Population Membrane Permeable-Phenotype (%): 0%
  Population Mitochondria Different-Phenotype (%): 3%
  Population Mitotic Cells (%): 59%
  Population Normal (%): 94%
  Population Pyknosed Nuclei (%): 15%
  Population Tubulin-Different-Phenotype (%): 28%
  Total Cell Count: 186
[2]
  Population Apoptotic (%): 50%
  Population Fragmented Nuclei (%): 30%
  Population Healthy Nuclei (%): 47%
  Population Hoechst High Intensity Objects (%): 3%
  Population Membrane Permeable-Phenotype (%): 1%
  Population Mitochondria Different-Phenotype (%): 9%
  Population Mitotic Cells (%): 50%
  Population Normal (%): 96%
  Population Pyknosed Nuclei (%): 21%
  Population Tubulin-Different-Phenotype (%): 38%
  Total Cell Count: 117
[3]
  Population Apoptotic (%): 34%
  Population Fragmented Nuclei (%): 18%
  Population Healthy Nuclei (%): 58%
  Population Hoechst High Intensity Objects (%): 0%
  Population Membrane Permeable-Phenotype (%): 2%
  Population Mitochondria Different-Phenotype (%): 5%
  Population Mitotic Cells (%): 65%
  Population Normal (%): 99%
  Population Pyknosed Nuclei (%): 23%
  Population Tubulin-Different-Phenotype (%): 62%
  Total Cell Count: 137
[4]
  Population Apoptotic (%): 31%
  Population Fragmented Nuclei (%): 27%
  Population Healthy Nuclei (%): 46%
  Population Hoechst High Intensity Objects (%): 5%
  Population Membrane Permeable-Phenotype (%): 6%
  Population Mitochondria Different-Phenotype (%): 10%
  Population Mitotic Cells (%): 68%
  Population Normal (%): 94%
  Population Pyknosed Nuclei (%): 25%
  Population Tubulin-Different-Phenotype (%): 72%
  Total Cell Count: 179
[5]
  Population Apoptotic (%): 50%
  Population Fragmented Nuclei (%): 12%
  Population Healthy Nuclei (%): 73%
  Population Hoechst High Intensity Objects (%): 1%
  Population Membrane Permeable-Phenotype (%): 1%
  Population Mitochondria Different-Phenotype (%): 0%
  Population Mitotic Cells (%): 50%
  Population Normal (%): 98%
  Population Pyknosed Nuclei (%): 14%
  Population Tubulin-Different-Phenotype (%): 33%
  Total Cell Count: 172
[6]
  Population Apoptotic (%): 32%
  Population Fragmented Nuclei (%): 33%
  Population Healthy Nuclei (%): 43%
  Population Hoechst High Intensity Objects (%): 3%
  Population Membrane Permeable-Phenotype (%): 5%
  Population Mitochondria Different-Phenotype (%): 5%
  Population Mitotic Cells (%): 67%
  Population Normal (%): 96%
  Population Pyknosed Nuclei (%): 23%
  Population Tubulin-Different-Phenotype (%): 52%
  Total Cell Count: 126
[7]
  Population Apoptotic (%): 25%
  Population Fragmented Nuclei (%): 19%
  Population Healthy Nuclei (%): 63%
  Population Hoechst High Intensity Objects (%): 0%
  Population Membrane Permeable-Phenotype (%): 2%
  Population Mitochondria Different-Phenotype (%): 8%
  Population Mitotic Cells (%): 75%
  Population Normal (%): 99%
  Population Pyknosed Nuclei (%): 17%
  Population Tubulin-Different-Phenotype (%): 63%
  Total Cell Count: 142
[8]
  Population Apoptotic (%): 51%
  Population Fragmented Nuclei (%): 26%
  Population Healthy Nuclei (%): 51%
  Population Hoechst High Intensity Objects (%): 5%
  Population Membrane Permeable-Phenotype (%): 11%
  Population Mitochondria Different-Phenotype (%): 12%
  Population Mitotic Cells (%): 48%
  Population Normal (%): 94%
  Population Pyknosed Nuclei (%): 22%
  Population Tubulin-Different-Phenotype (%): 82%
  Total Cell Count: 174
[9]
  Population Apoptotic (%): 63%
  Population Fragmented Nuclei (%): 18%
  Population Healthy Nuclei (%): 68%
  Population Hoechst High Intensity Objects (%): 8%
  Population Membrane Permeable-Phenotype (%): 0%
  Population Mitochondria Different-Phenotype (%): 3%
  Population Mitotic Cells (%): 36%
  Population Normal (%): 91%
  Population Pyknosed Nuclei (%): 13%
  Population Tubulin-Different-Phenotype (%): 28%
  Total Cell Count: 181
[10]
  Population Apoptotic (%): 50%
  Population Fragmented Nuclei (%): 37%
  Population Healthy Nuclei (%): 40%
  Population Hoechst High Intensity Objects (%): 0%
  Population Membrane Permeable-Phenotype (%): 4%
  Population Mitochondria Different-Phenotype (%): 11%
  Population Mitotic Cells (%): 50%
  Population Normal (%): 99%
  Population Pyknosed Nuclei (%): 21%
  Population Tubulin-Different-Phenotype (%): 53%
  Total Cell Count: 111
[11]
  Population Apoptotic (%): 70%
  Population Fragmented Nuclei (%): 25%
  Population Healthy Nuclei (%): 62%
  Population Hoechst High Intensity Objects (%): 2%
  Population Membrane Permeable-Phenotype (%): 0%
  Population Mitochondria Different-Phenotype (%): 13%
  Population Mitotic Cells (%): 29%
  Population Normal (%): 97%
  Population Pyknosed Nuclei (%): 11%
  Population Tubulin-Different-Phenotype (%): 69%
  Total Cell Count: 149
[12]
  Population Apoptotic (%): 73%
  Population Fragmented Nuclei (%): 36%
  Population Healthy Nuclei (%): 51%
  Population Hoechst High Intensity Objects (%): 5%
  Population Membrane Permeable-Phenotype (%): 6%
  Population Mitotic Cells (%): 26%
  Population Normal (%): 94%
  Population Tubulin-Different-Phenotype (%): 78%
  Total Cell Count: 170
